This passage reports GI50 and Activity results from ChEMBL document CHEMBL1147131, “Investigation of the lactam side chain length necessary for optimal indenoisoquinoline topoisomerase I inhibition and cytotoxicity in human cancer cell cultures” (J Med Chem, 2007).

Calls of active or inactive are those of the source. The calls are words filed in the database; no cut-off is given here. Some results are limits rather than exact numbers.

One data set relates to SF-268. Nature of the data set: Cytotoxicity against human SF268 cells. In kind it is functional.
Data set [1] can be described thus: Cytotoxicity against human HOP62 cells. In kind it is cell-based. The note with it: HOP-62 cells.
Data set [2] can be described thus: Cytotoxicity against human HCT116 cells. Format: cell-based. The note with it: HCT-116 cells.
Data set [3] in a line: Cytotoxicity against human UACC62 cells. Format: cell-based. The note with it: UACC-62 cells.
The nature of data set [4]: Cytotoxicity against human OVCAR-3 cells. In kind it is cell-based.
Data set [5] in a line: Cytotoxicity against human SN12C cells. In kind it is cell-based.
Data set [6] is described as follows: Cytotoxicity against human DU145 cells. Format: cell-based. The note with it: DU-145 cells.
Data set [7] can be described thus: Cytotoxicity against human […] cells. In kind it is cell-based.
The target in data set [8] is T1, DNA topoisomerase 1 (Homo sapiens) (UniProt P11387).
T1 sequence (whole entry): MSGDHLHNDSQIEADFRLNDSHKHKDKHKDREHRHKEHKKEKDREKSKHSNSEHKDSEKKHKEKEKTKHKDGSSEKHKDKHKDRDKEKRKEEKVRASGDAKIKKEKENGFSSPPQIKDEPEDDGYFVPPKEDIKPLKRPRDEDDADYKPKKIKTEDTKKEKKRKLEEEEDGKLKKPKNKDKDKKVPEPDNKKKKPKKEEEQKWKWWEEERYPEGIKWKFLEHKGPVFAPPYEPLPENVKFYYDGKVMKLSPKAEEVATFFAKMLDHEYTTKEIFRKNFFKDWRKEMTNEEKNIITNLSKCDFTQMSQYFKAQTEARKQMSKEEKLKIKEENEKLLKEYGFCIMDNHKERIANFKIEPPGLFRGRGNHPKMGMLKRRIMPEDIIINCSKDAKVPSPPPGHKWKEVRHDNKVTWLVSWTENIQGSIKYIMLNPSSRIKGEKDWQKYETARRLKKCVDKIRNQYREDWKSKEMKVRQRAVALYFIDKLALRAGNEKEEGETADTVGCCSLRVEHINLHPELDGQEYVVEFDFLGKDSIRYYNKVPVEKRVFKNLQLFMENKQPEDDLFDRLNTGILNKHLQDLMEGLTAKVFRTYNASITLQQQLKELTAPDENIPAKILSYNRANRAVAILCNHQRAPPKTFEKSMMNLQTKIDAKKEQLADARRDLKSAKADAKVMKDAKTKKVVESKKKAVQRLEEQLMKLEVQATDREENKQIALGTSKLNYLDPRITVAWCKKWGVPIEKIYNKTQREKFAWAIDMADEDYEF
Nature of the data set: Inhibition of human recombinant topoisomerase 1-mediated DNA cleavage after 30 mins. The method in brief:
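Human recombinant Top1 purified from baculovirus. Substrate: 161 bp PvuII/HindIII fragment of pBluescript SK(−), 3′-end labeled at the HindIII site by Klenow fill-in with [α-32P]-dGTP. About 50,000 dpm per reaction, incubated with Top1 plus drug for 30 min at 22 °C. Stopped with SDS (0.5% final). Run on denaturing 16% polyacrylamide/7 M urea gels and phosphorimaged. Cleavage scored semi-quantitatively (+ scale) against the parent indenoisoquinoline.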

The GI50 is the concentration giving 50% growth inhibition. Lower therefore signals greater sensitivity of the cells.

As to `CC(C)(C)OC(=O)NCCCCCCCCCCCn1c2c(c3ccccc3c1=O)C(=O)c1ccccc1-2`, the GI50 was 29.5 µM in the data set on SF-268; 20.9 µM in data set [1]; 35.5 µM in data set [2]; 24 µM in data set [3]; 70.8 µM in [4]; more than 100 µM in data set [5]. Besides, the GI50 is 91.2 µM in [6] and more than 100 µM in data set [7].
With `NCCCCn1c2c(c3ccccc3c1=O)C(=O)c1ccccc1-2`, the GI50 in the data set with SF-268 was 0.1 µM; in [1], 0.08 µM; in data set [2] it was 0.1 µM; in data set [3], 0.05 µM; in data set [4], 0.52 µM; in data set [5] it was 0.04 µM. Besides, the GI50 in data set [6] worked out at 0.01 µM; in [7] it was 0.84 µM.
For the molecule `CC[C@@]1(O)C(=O)OCc2c1cc1n(c2=O)Cc2cc3ccccc3nc2-1` [CAMPTOTHECIN], the GI50 with SF-268 is 0.01 µM; in [7], 0.04 µM.
Regarding `NCCCCCCCCCn1c2c(c3ccccc3c1=O)C(=O)c1ccccc1-2`, the concentration for 50% growth inhibition (GI50) in the data set on SF-268 turned out to be 9.77 µM; in data set [1] it was 6.76 µM; in [2] it was 6.46 µM; in [3], 9.33 µM; in data set [4], 9.55 µM; in data set [5], 8.51 µM. For the same molecule, the 50% growth inhibitory concentration (GI50) is 6.03 µM in [6] and 9.55 µM in [7]. Also, in data set [8], the outcome was inactive.
`O=C1c2ccccc2-c2c1c1ccccc1c(=O)n2Cc1cccnc1`: the GI50 with SF-268 was 6.76 µM; in data set [1] it was 7.59 µM; in data set [3] it was 8.71 µM; in [4] it was 13.8 µM; in [5] it was 13.8 µM; in data set [6], 13.8 µM. Moreover, the GI50 in data set [7] came to 42.7 µM.
Take `NCCCCCCn1c2c(c3ccccc3c1=O)C(=O)c1ccccc1-2`: the GI50 with SF-268 is 1.23 µM; in [1], 1.29 µM; in data set [2] it was 0.912 µM; in [3], 1.62 µM; in data set [4], 2 µM; in [5], 1.32 µM. For the same molecule, the 50% growth inhibitory concentration (GI50) in data set [6] came out at 0.603 µM; in data set [7], 2.04 µM.
For `O=C1c2ccccc2-c2c1c1ccccc1c(=O)n2CCc1ccccn1`, the GI50 in the data set on SF-268 is 17.4 µM; in data set [1], 21.4 µM; in data set [3] it was 27.5 µM; in data set [4], more than 100 µM; in [5], 77.6 µM; in [6], 74.1 µM. Further, halving of growth in data set [7] (GI50) required 5.13 µM. The result in data set [8] was inactive.
With `CC(C)(C)OC(=O)NCCCCCCCCCCn1c2c(c3ccccc3c1=O)C(=O)c1ccccc1-2`, the 50% growth inhibitory concentration (GI50) in the data set with SF-268 was 42.7 µM; in data set [1] it was 28.8 µM; in [2], 60.3 µM; in data set [3], 43.6 µM; in data set [4], more than 100 µM; in data set [5], more than 100 µM. Further, the concentration for 50% growth inhibition (GI50) is 97.7 µM in data set [6] and more than 100 µM in [7]. Besides, the result in [8] was inactive.
For `COc1cc2c3c(n(CCCNCCNCCN)c(=O)c2cc1OC)-c1cc2c(cc1C3=O)OCO2`, the 50% growth inhibitory concentration (GI50) in data set [1] was found to be 2.8 µM; in data set [2] it was 0.9 µM; in data set [3], 2.6 µM; in data set [4], 1.7 µM; in data set [5] it was 2.5 µM; in data set [6], 1.2 µM. In data set [7], this molecule came in with a GI50 of 2.7 µM.
`NCCCCCCCCCCCCn1c2c(c3ccccc3c1=O)C(=O)c1ccccc1-2`: the GI50 in the data set with SF-268 worked out at 18.2 µM; in [1], 17 µM; in [3], 14.8 µM; in [4], 17.8 µM; in data set [5] it was 13.5 µM; in [6] it was 19.1 µM. The molecule also displayed a GI50 in data set [7] of 19.5 µM.
On to `NCCn1c2c(c3ccccc3c1=O)C(=O)c1ccccc1-2`, for which the GI50 with SF-268 was found to be 0.21 µM; in data set [1], 0.62 µM; in data set [2], 0.27 µM; in data set [3], 0.92 µM; in [4], 0.71 µM; in [5], 0.49 µM. The results for the GI50 in data set [6] and in [7] were 0.76 µM and 0.92 µM, respectively.
For the molecule `CC(C)(C)OC(=O)NCCCCCCCCCCCCn1c2c(c3ccccc3c1=O)C(=O)c1ccccc1-2`, the concentration for 50% growth inhibition (GI50) was 20.4 µM with SF-268; 32.4 µM in data set [1]; more than 100 µM in data set [2]; 27.5 µM in data set [3]; more than 100 µM in data set [4]; more than 100 µM in data set [5]. Also, the GI50 in [6] is 91.2 µM; in data set [7] it was more than 100 µM.
On to `O=C1c2ccccc2-c2c1c1ccccc1c(=O)n2Cc1ccccn1`, for which the 50% growth inhibitory concentration (GI50) with SF-268 was 12.3 µM; in [1], 11.2 µM; in [3], 10.7 µM; in [4], 13.8 µM; in [5], 28.2 µM; in data set [6], 13.5 µM. The 50% growth inhibitory concentration (GI50) in data set [7] turned out to be 3.09 µM. Further, in data set [8], the outcome was inactive.
In the case of `CC(C)(C)OC(=O)NCCCCCCCCCn1c2c(c3ccccc3c1=O)C(=O)c1ccccc1-2`, the GI50 in the data set on SF-268 was 17.8 µM; in [1] it was 24.5 µM; in [3] it was 17.4 µM; in [4], 28.8 µM; in data set [5], 77.6 µM; in data set [6] it was more than 100 µM. Also, the GI50 in data set [7] is more than 100 µM.
As for `CC(C)(C)OC(=O)NCCCCCCCCn1c2c(c3ccccc3c1=O)C(=O)c1ccccc1-2`, the 50% growth inhibitory concentration (GI50) with SF-268 was 8.71 µM; in data set [1], 10.7 µM; in data set [2], 25.7 µM; in [3], 15.5 µM; in [5] it was more than 50.1 µM; in data set [6] it was more than 50.1 µM. The same molecule showed a 50% growth inhibitory concentration (GI50) in data set [7] of more than 50.1 µM. Moreover, the outcome in data set [8] was inactive.
Take `NCCCn1c2c(c3ccccc3c1=O)C(=O)c1ccccc1-2`: the concentration for 50% growth inhibition (GI50) with SF-268 worked out at 0.25 µM; in data set [1] it was 0.2 µM; in [2] it was 0.18 µM; in [3] it was 0.26 µM; in [4] it was 1.38 µM; in data set [5], 0.16 µM. Further, the figures for the GI50 in data set [6] and in data set [7] were 0.22 µM and 0.78 µM, respectively.
For `COc1cc2c3c(n(CCCNCCCNCCCN)c(=O)c2cc1OC)-c1cc2c(cc1C3=O)OCO2`, the concentration for 50% growth inhibition (GI50) in data set [2] was 43 µM; in data set [3], 44 µM; in data set [4], 0.88 µM; in data set [5], 33 µM; in data set [6], more than 100 µM; in data set [7], 68 µM.
Take `COc1cc2c3c(n(CCCNCCCNCCN)c(=O)c2cc1OC)-c1cc2c(cc1C3=O)OCO2`: the GI50 was 23 µM in [2]; 37 µM in data set [3]; 20 µM in data set [4]; 20 µM in data set [5]; 52 µM in [6]; 38 µM in data set [7].
On to `NCCCCCCCCCCCn1c2c(c3ccccc3c1=O)C(=O)c1ccccc1-2`, for which the concentration for 50% growth inhibition (GI50) in the data set with SF-268 came to 2.04 µM; in data set [1] it was 2.19 µM; in data set [2] it was 1.91 µM; in data set [3] it was 1.7 µM; in data set [4], 2.09 µM; in [5], 2 µM. In addition, the GI50 in data set [6] is 4.57 µM; in [7], 11 µM.
As for `CC(C)(C)OC(=O)NCCCCCCCn1c2c(c3ccccc3c1=O)C(=O)c1ccccc1-2`, the GI50 in the data set with SF-268 amounted to 20.9 µM; in data set [2], 17.4 µM; in [3] it was 20 µM; in [4] it was 33.9 µM; in data set [5], 74.1 µM; in data set [6], 31.6 µM. In data set [7], this molecule returned a GI50 of 81.3 µM. Further, the result in data set [8] was inactive.
Consider `COc1cc2c3c(n(CCCNCCNCCCN)c(=O)c2cc1OC)-c1cc2c(cc1C3=O)OCO2`, for which the 50% growth inhibitory concentration (GI50) in data set [1] came out at 2.9 µM; in data set [2], 1.3 µM; in data set [3], 1.9 µM; in data set [4], 8.1 µM; in data set [5], 1.7 µM; in [6], 4.6 µM. In addition, in data set [7], it took 3.4 µM to inhibit growth by half (GI50).
On to `NCCCCCCCCn1c2c(c3ccccc3c1=O)C(=O)c1ccccc1-2`, for which the GI50 in the data set with SF-268 came out at 2.82 µM; in data set [1], 2.14 µM; in [2], 1.66 µM; in data set [3], 3.8 µM; in data set [4] it was 3.47 µM; in data set [5], 3.47 µM. The values for the GI50 in data set [6] and in data set [7] were 3.39 µM and 5.62 µM, respectively.
For the molecule `O=C1c2ccccc2-c2c1c1ccccc1c(=O)n2CCc1cccnc1`, the 50% growth inhibitory concentration (GI50) with SF-268 was 27.5 µM; in data set [1], 28.8 µM; in data set [3] it was 89.1 µM; in data set [4], more than 100 µM; in [5] it was more than 100 µM; in data set [6], 81.3 µM. For the same molecule, halving of growth in data set [7] (GI50) required 4.57 µM. In addition, the outcome in [8] was inactive.
Turning to `COc1cc2c3c(n(C)c(=O)c2cc1OC)-c1cc2c(cc1C3=O)OCO2`, the GI50 in data set [7] was 96 µM.
